From ChEMBL document CHEMBL1121728, “Synthesis and antitumor activity of an acyclonucleoside derivative of 5-fluorouracil” (1981)

Legend:
[1] = system: L1210; assay: Inhibition against L1210 mouse leukemia cells; No effect; assay type: functional; conditions: read-out: ID50 (the source's name)
[2] = system: L1210; assay: Inhibition against L1210 mouse leukemia cells; Inactive; assay type: functional; conditions: read-out: ID50 (the source's name)
[3] = system: L1210; assay: Inhibition against L1210 mouse leukemia cells; assay type: functional; conditions: read-out: ID50 (the source's name)
How it was run: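 Growth inhibition of L1210 mouse leukemia cells in culture, reported as ID50 (molar concentration).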

[4] = system: P388; assay: Compound was evaluated for the 7-day percent change in weight of mice infected with P388 leukemia at a dose of 100 […] in b.i.d. x 4 schedule; assay type: functional, Mus musculus
How it was run: (§1)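 Male B6D2F₁J mice in groups of five received 10⁶ P388 cells ip on day 0. Compound was then given ip in water on the stated schedule. Body weights were taken on days 1 and 7, and the change is expressed as a percentage. Survival was also recorded as percent increase in life span.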

[5] = system: P388; assay: Compound was evaluated for the 7-day percent change in weight of mice infected with P388 leukemia at a dose of 100 […] in q.d. 1-4 schedule; assay type: functional, Mus musculus; how it was run: as §1
[6] = system: P388; assay: Compound was evaluated for the 7-day percent change in weight of mice infected with P388 leukemia at a dose of 120 […] in q.d. 1-9 schedule; assay type: functional, Mus musculus; how it was run: as §1
[7] = system: P388; assay: Compound was evaluated for the 7-day percent change in weight of mice infected with P388 leukemia at a dose of 200 […] in b.i.d. x 4 schedule; assay type: functional, Mus musculus; how it was run: as §1
[8] = system: P388; assay: Compound was evaluated for the 7-day percent change in weight of mice infected with P388 leukemia at a dose of 200 […] in q.d. 1-4 schedule; assay type: functional, Mus musculus; how it was run: as §1
[9] = system: P388; assay: Compound was evaluated for the 7-day percent change in weight of mice infected with P388 leukemia at a dose of 240 […] in q.d. 1-9 schedule; assay type: functional, Mus musculus; how it was run: as §1
[10] = system: P388; assay: Compound was evaluated for the 7-day percent change in weight of mice infected with P388 leukemia at a dose of 400 […] in b.i.d. x 4 schedule; assay type: functional, Mus musculus; how it was run: as §1
[11] = system: P388; assay: Compound was evaluated for the 7-day percent change in weight of mice infected with P388 leukemia at a dose of 50 […] in b.i.d. x 4 schedule; assay type: functional, Mus musculus; how it was run: as §1
[12] = system: P388; assay: Compound was evaluated for the 7-day percent change in weight of mice infected with P388 leukemia at a dose of 50 […] in q.d. 1-4 schedule; assay type: functional, Mus musculus; how it was run: as §1
[13] = system: P388; assay: Percent increase in survival of P388 leukemic mice at a compound dose 400 mg/kg (b.i.d. x 4) or 240 mg/kg (q.d. 1-9) was given intraperitoneally in water; assay type: functional, Mus musculus
How it was run: (§2)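 Male B6D2F1J mice, five per group, received 10^6 P388 leukemia cells ip on day 0. Treatment was ip in water on q.d. 1-4, b.i.d. × 4 or q.d. 1-9 schedules. Survival was recorded, and increase in life span (ILS) was calculated relative to untreated controls. Toxicity was judged by weight loss.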

[14] = system: P388; assay: Compound was evaluated for the median survival time of mice infected with P388 leukemia at a dose of 100 […] in b.i.d. x 4 schedule; assay type: functional, Mus musculus; how it was run: as §2
[15] = system: P388; assay: Compound was evaluated for the median survival time of mice infected with P388 leukemia at a dose of 100 […] in q.d. 1-4 schedule; assay type: functional, Mus musculus; how it was run: as §2
[16] = system: P388; assay: Compound was evaluated for the median survival time of mice infected with P388 leukemia at a dose of 120 […] in q.d. 1-9 schedule; assay type: functional, Mus musculus; how it was run: as §2
[17] = system: P388; assay: Compound was evaluated for the median survival time of mice infected with P388 leukemia at a dose of 200 […] in b.i.d. x 4 schedule; assay type: functional, Mus musculus; how it was run: as §2
[18] = system: P388; assay: Compound was evaluated for the median survival time of mice infected with P388 leukemia at a dose of 200 […] in q.d. 1-4 schedule; assay type: functional, Mus musculus; how it was run: as §2
[19] = system: P388; assay: Compound was evaluated for the median survival time of mice infected with P388 leukemia at a dose of 240 […] in q.d. 1-9 schedule; assay type: functional, Mus musculus; how it was run: as §2
[20] = system: P388; assay: Compound was evaluated for the median survival time of mice infected with P388 leukemia at a dose of 400 […] in b.i.d. x 4 schedule; assay type: functional, Mus musculus; how it was run: as §2
[21] = system: P388; assay: Compound was evaluated for the median survival time of mice infected with P388 leukemia at a dose of 50 […] in b.i.d. x 4 schedule; assay type: functional, Mus musculus; how it was run: as §2
[22] = system: P388; assay: Compound was evaluated for the median survival time of mice infected with P388 leukemia at a dose of 50 […] in q.d. 1-4 schedule; assay type: functional, Mus musculus; how it was run: as §2
[23] = system: P388; assay: Compound was evaluated for the median survival time of mice infected with P388 leukemia at a dose of 60 […] in q.d. 1-9 schedule; assay type: functional, Mus musculus; how it was run: as §2
[24] = system: P388; assay: 7-day weight change in mice infected with P388 leukemia at a dose of 60 […] in q.d. 1-9 schedule
[25] = system: P388; assay: Compound was evaluated for the 7-day percent change in weight of mice infected with P388 leukemia at a dose of 20 […] in b.i.d. x 4 schedule; assay type: functional, Mus musculus
How it was run: (§3)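 Groups of five male B6D2F1J mice were inoculated ip with 10^6 P388 cells on day 0. Drugs were given ip in water on q.d. 1-4, b.i.d. × 4 or q.d. 1-9 schedules. Animals were weighed on days 1 and 7, and weight change was expressed as a percentage.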

[26] = system: P388; assay: Compound was evaluated for the 7-day percent change in weight of mice infected with P388 leukemia at a dose of 20 […] in q.d. 1-4 schedule; assay type: functional, Mus musculus; how it was run: as §3
[27] = system: P388; assay: Compound was evaluated for the 7-day percent change in weight of mice infected with P388 leukemia at a dose of 40 […] in b.i.d. x 4 schedule; assay type: functional, Mus musculus; how it was run: as §3
[28] = system: P388; assay: Compound was evaluated for the 7-day percent change in weight of mice infected with P388 leukemia at a dose of 40 […] in q.d. 1-4 schedule; assay type: functional, Mus musculus; how it was run: as §3
[29] = system: P388; assay: Compound was evaluated for the 7-day percent change in weight of mice infected with P388 leukemia at a dose of 40 […] in q.d. 1-9 schedule; assay type: functional, Mus musculus; how it was run: as §3
[30] = system: P388; assay: Percent increase in life span against mice infected with P388 leukemia at a dose of 20 […] in q.d. 1-9 schedule; assay type: functional, Mus musculus; how it was run: as §2
[31] = system: P388; assay: Compound was evaluated for the median survival time of mice infected with P388 leukemia at a dose of 20 […] in b.i.d. x 4 schedule; assay type: functional, Mus musculus; how it was run: as §2
[32] = system: P388; assay: Compound was evaluated for the median survival time of mice infected with P388 leukemia at a dose of 20 […] in q.d. 1-4 schedule; assay type: functional, Mus musculus; how it was run: as §2
[33] = system: P388; assay: Compound was evaluated for the median survival time of mice infected with P388 leukemia at a dose of 20 […] in q.d. 1-9 schedule; assay type: functional, Mus musculus; how it was run: as §2
[34] = system: P388; assay: Compound was evaluated for the median survival time of mice infected with P388 leukemia at a dose of 40 […] in b.i.d. x 4 schedule; assay type: functional, Mus musculus
[35] = system: P388; assay: Compound was evaluated for the median survival time of mice infected with P388 leukemia at a dose of 40 […] in q.d. 1-4 schedule; assay type: functional, Mus musculus; how it was run: as §2
[36] = system: P388; assay: Compound was evaluated for the median survival time of mice infected with P388 leukemia at a dose of 40 […] in q.d. 1-9 schedule; assay type: functional, Mus musculus; how it was run: as §2

`O=c1[nH]c(=O)n(COCCO)cc1I` gave an IC50 [1] of 1 mM.
Work on `Nc1nc(=O)n(COCCO)cc1F` yielded an IC50 [2] of 100 µM.
`O=c1[nH]c(=O)n(COCCO)cc1F` showed an IC50 [3] of 17 µM, a Weight change [4] of 4% and a Weight change [5] of 6%. It also gave a Weight change [6] of 0%, a Weight change [7] of 4% and a Weight change [8] of 6%. For the same compound, the Weight change [9] was 0%, the Weight change [10] was 0% and the Weight change [11] was 5%. The Weight change [12] was 7%, the Increase [13] was 75% and the Median survival [14] was 17 days. For the same compound, the Median survival [15] was 15 days, the Median survival [16] was 18 days and the Median survival [17] was 20 days. It also gave a Median survival [18] of 17 days, a Median survival [19] of 21 days and a Median survival [20] of 21 days. For the same compound, the Median survival [21] was 16 days, the Median survival [22] was 14 days and the Median survival [23] was 16 days. The 7-day weight change [24] was 8%.
For `O=c1[nH]c(=O)n(COCCO)cc1Br`, the IC50 [1] was 1 mM.
In the case of `O=c1[nH]cc(F)c(=O)[nH]1` [FLUOROURACIL], the IC50 [3] is reported as 1 µM, the Weight change [25] is reported as 9% and the Weight change [26] is reported as -5%. It also gave a Weight change [27] of -12%, a Weight change [28] of -29% and a Weight change [29] of -23%. It also gave a Weight change [30] of -2%, a Median survival [31] of 19 days and a Median survival [32] of 23 days. For the same compound, the Median survival [33] was 21 days, the Median survival [34] was 12 days and the Median survival [35] was 10 days. It also gave a Median survival [36] of 12 days.
